Assay [1] has as its system Rattus norvegicus. Put plainly: Antihypertensive activity in spontaneously hypertensive rats was measured as average blood pressure at 30 mg/kg, p.o. after 4 hours of postdose-1. As to conditions: route oral. Format: functional. Summed up:
(§1)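 SHR model with two successive doses, designated dose 1 and dose 2. Group-average blood pressure in mmHg was recorded before dosing and at 4 h and 24 h after each dose. The route is oral unless marked intra-arterial or subcutaneous. A table footnote marks doses that gave no significant lowering at 4 or 24 h postdose.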

The test system of assay [2] is Rattus norvegicus. Put plainly: Antihypertensive activity in spontaneously hypertensive rats was measured as average blood pressure at 30 mg/kg, p.o. after 24 hours of postdose-1. It counts as functional. As to conditions: route oral. Summed up:
as §1

The test system of assay [3] is Rattus norvegicus. Kind of assay: Antihypertensive activity in spontaneously hypertensive rats was measured as average blood pressure at 30 mg/kg, po after 24 hours of postdose-2. It counts as functional. Put shortly:
as §1

The test system of assay [4] is Rattus norvegicus. Put plainly: Antihypertensive activity in spontaneously hypertensive rats was measured as average blood pressure at 30 mg/kg, p.o. after 4 hours of postdose-2. As to conditions: route oral. It counts as functional. Put shortly:
as §1

For assay [5], the system named is Rattus norvegicus. Kind of assay: Antihypertensive activity in spontaneously hypertensive rats was measured as average blood pressure at 30 mg/kg, po before predose. It counts as functional. Summed up:
as §1

Assay [6] concerns Rattus norvegicus. Put plainly: Antihypertensive activity in spontaneously hypertensive rats was measured as average blood pressure at 100 mg/kg, p.o. before predose. It counts as functional. To be noted: route oral. Put shortly:
as §1

Assay [7] deals with Rattus norvegicus. Kind of assay: Antihypertensive activity in spontaneously hypertensive rats was measured as average blood pressure at 100 mg/kg, p.o. after 4 hours of postdose-2. To be noted: route oral. Format: functional. Put shortly:
as §1

For assay [8], the system named is Rattus norvegicus. Put plainly: Antihypertensive activity in spontaneously hypertensive rats was measured as average blood pressure at 100 mg/kg, p.o. after 4 hours of postdose-1. Format: functional. To be noted: route oral. Summed up:
as §1

Assay [9] has as its system Rattus norvegicus. Kind of assay: Antihypertensive activity in spontaneously hypertensive rats was measured as average blood pressure at 100 mg/kg, p.o. after 24 hours of postdose-2. Format: functional. As to conditions: route oral. Summed up:
as §1

Assay [10] concerns Rattus norvegicus. Kind of assay: Antihypertensive activity in spontaneously hypertensive rats was measured as average blood pressure at 100 mg/kg, p.o. after 24 hours of postdose-1. It counts as functional. As to conditions: route oral. Summed up: as §1
The test system of assay [11] is Rattus norvegicus. Kind of assay: Antihypertensive activity in spontaneously hypertensive rats was measured as average blood pressure at 100 mg/kg, p.o. after 24 hours of postdose-1; No significant lowering of blood pressure. Format: functional, organism-based. Also noted: dose 100 mg/kg. Put shortly: as §1
Assay [12] concerns Rattus norvegicus. Kind of assay: Antihypertensive activity in spontaneously hypertensive rats was measured as average blood pressure at 100 mg/kg, po after 4 hours of postdose-1; No significant lowering of blood pressure. Details: dose 100 mg/kg. Format: functional, organism-based. Put shortly: as §1
In assay [13] the test system is Rattus norvegicus. Put plainly: Antihypertensive activity in spontaneously hypertensive rats was measured as average blood pressure at 15 mg/kg, p.o. after 4 hours of postdose-1; No significant lowering of blood pressure. It counts as functional, organism-based. Also noted: dose 15 mg/kg. Summed up: as §1
For assay [14], the system named is Rattus norvegicus. Put plainly: Antihypertensive activity in spontaneously hypertensive rats was measured as average blood pressure at 15 mg/kg, po after 24 hours of postdose-1; No significant lowering of blood pressure. It counts as functional, organism-based. Also noted: dose 15 mg/kg. Summed up:
as §1

Assay [15] concerns Rattus norvegicus. Kind of assay: Antihypertensive activity in spontaneously hypertensive rats was measured as average blood pressure at 14 mg/kg, p.o. after 4 hours of postdose-1; No significant lowering of blood pressure. Also noted: dose 14 mg/kg. Format: functional, organism-based. Put shortly: as §1
The subject of assay [16] is Rattus norvegicus. Put plainly: Antihypertensive activity in spontaneously hypertensive rats was measured as average blood pressure at 14 mg/kg, p.o. after 24 hours of postdose-1; No significant lowering of blood pressure. Format: functional, organism-based. Also noted: dose 14 mg/kg. Summed up: as §1
Assay [17] deals with Rattus norvegicus. Kind of assay: Antihypertensive activity in spontaneously hypertensive rats was measured as average blood pressure at 15 mg/kg, ia after 4 hours of postdose-2. Format: functional. To be noted: route intra-arterial. Summed up:
as §1

The subject of assay [18] is Rattus norvegicus. Kind of assay: Antihypertensive activity in spontaneously hypertensive rats was measured as average blood pressure at 15 mg/kg, ia before predose intra arterial. Format: functional, Artery. Put shortly: as §1
Assay [19] concerns Rattus norvegicus. Put plainly: Antihypertensive activity in spontaneously hypertensive rats was measured as average blood pressure at 15 mg/kg, sc before predose subcutaneous. It counts as functional. Put shortly: as §1
Assay [20] deals with Rattus norvegicus. Kind of assay: Antihypertensive activity in spontaneously hypertensive rats was measured as average blood pressure at 15 mg/kg, sc after 4 hours of postdose-2. Format: functional. To be noted: route subcutaneous. Put shortly: as §1
Assay [21] has as its system Rattus norvegicus. Put plainly: Antihypertensive activity in spontaneously hypertensive rats was measured as average blood pressure at 15 mg/kg, ia after 4 hours of postdose-1. Format: functional. As to conditions: route intra-arterial. Summed up: as §1
The subject of assay [22] is Rattus norvegicus. Kind of assay: Antihypertensive activity in spontaneously hypertensive rats was measured as average blood pressure at 15 mg/kg, sc after 24 hours of postdose-1. Format: functional. As to conditions: route subcutaneous. Put shortly:
as §1

Assay [23] concerns Rattus norvegicus. Put plainly: Antihypertensive activity in spontaneously hypertensive rats was measured as average blood pressure at 15 mg/kg, sc after 4 hours of postdose-1. It counts as functional. To be noted: route subcutaneous. Put shortly: as §1
Assay [24] has as its system Rattus norvegicus. Kind of assay: Antihypertensive activity in spontaneously hypertensive rats was measured as average blood pressure at 15 mg/kg, ia after 24 hours of postdose-1. Format: functional. To be noted: route intra-arterial. Put shortly:
as §1

The subject of assay [25] is Rattus norvegicus. Put plainly: Antihypertensive activity in spontaneously hypertensive rats was measured as average blood pressure at 15 mg/kg, sc after 24 hours of postdose-2. To be noted: route subcutaneous. Format: functional. Summed up:
as §1

Molecules are shown by their SMILES.

`CC(=O)c1c(-c2ccc(Cl)cc2)c(-c2ccc(Cl)cc2)nn(CCOC(=O)c2ccccc2)c1=O`: the BP in [1] is recorded as 116 mmHg; in assay [2], 139 mmHg; in assay [3], 130 mmHg; in assay [4], 136 mmHg; in assay [5], 173 mmHg.
In the case of `C[C@](N)(Cc1ccc(O)c(O)c1)C(=O)O` [METHYLDOPA], the BP in [6] turned out to be 178 mmHg; in assay [7], 155 mmHg; in assay [8], 161 mmHg; in assay [9], 166 mmHg; in assay [10], 174 mmHg.
As to `CC(=O)c1c(-c2ccc(Cl)cc2)c(-c2ccc(Cl)cc2)nn(CCOC(=O)C(Cc2ccccc2)NC(=O)OCc2ccccc2)c1=O` (centres undefined), the BP result in assay [11] and in assay [12] was “Not significant” throughout.
As for `CCC(=O)OCCn1nc(-c2ccc(Cl)cc2)c(-c2ccc(Cl)cc2)c(C(C)=O)c1=O`, the BP in assay [1] was found to be 133 mmHg; in [2], 136 mmHg; in assay [3], 168 mmHg; in [4], 129 mmHg; in assay [5], 181 mmHg.
Take `CC(=O)c1c(-c2ccc(Cl)cc2)c(-c2ccc(Cl)cc2)nn(CCOC(=O)C(NC(=O)OCc2ccccc2)C2(/N=C(/N)N[N+](=O)[O-])CCC2)c1=O` (centres undefined): the BP result in assay [11] and in [12] was “Not significant” in each case.
On to `CC(=O)c1c(-c2ccc(Cl)cc2)c(-c2ccc(Cl)cc2)nn(CCOC(=O)C(N)Cc2ccccc2)c1=O` (centres undefined), for which the BP result in assay [13] and in assay [14] was “Not significant” throughout.
In the case of `CC(=O)c1c(-c2ccc(Cl)cc2)c(-c2ccc(Cl)cc2)nn(CCOC(=O)C(N)C(C)C)c1=O` (centres undefined), the BP result in assay [15] and in [16] was “Not significant” in each case.
In the case of `CC(=O)c1c(-c2ccc(Cl)cc2)c(-c2ccc(Cl)cc2)nn(CCOC(=O)C(N)CCCCN)c1=O.Cl.Cl` (centres undefined), the BP in assay [17] was found to be 171 mmHg; in assay [18], 199 mmHg; in assay [19], 181 mmHg; in assay [20], 166 mmHg; in [21], 183 mmHg; in [22], 171 mmHg. The BP in [23] is on record as 169 mmHg; in assay [24], 159 mmHg; in assay [25], 185 mmHg.
As to `CC(=O)c1c(-c2ccc(Cl)cc2)c(-c2ccc(Cl)cc2)nn(CCOC(=O)CCNC(=O)OCc2ccccc2)c1=O`, the BP result in assay [11] and in assay [12] was “Not significant” in each case.
In the case of `CC(=O)c1c(-c2ccc(Cl)cc2)c(-c2ccc(Cl)cc2)nn(CCO)c1=O`, the BP in [6] is 218 mmHg; in assay [1], 200 mmHg; in assay [2], 192 mmHg; in [3], 206 mmHg; in assay [7], 174 mmHg; in [8], 173 mmHg. For the same compound, the BP in [9] is 193 mmHg; in assay [4] it was 164 mmHg; in assay [10], 185 mmHg; in [5], 213 mmHg.

The values are drawn from ChEMBL document CHEMBL1121378, “Lipophilic and hydrophilic esters of 4-acetyl-2-(2-hydroxyethyl)-5,6-bis(4-chlorophenyl)-2H-pyridazin-3-one as antihypertensive agents” (1980).
